Assay outcomes deposited in PubChem BioAssay by several laboratories.
BB579 growth dn – growth inhibitors of yeast BB579 in restrictive medium, primary screen, yeast lifespan-shortening project, S. cerevisiae; OD615, 48 h; 0.51% of 140,000 active; inhibition, % at 10 µM;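 active = inhibition above a set limit, 3 SD over the mean compound inhibition, cut at about 44% in these data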
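Detection: OD615 turbidity measurement; Material: Saccharomyces cerevisiae DeaD strain BB579, replicative lifespan model yeast; Timing: 48 h exposure, 30 °C; Doses: single 10 µM dose; Medium: CSMM-D restrictive synthetic medium containing dextrose (glucose); Controls: amphotericin B at 10 µg/mL as positive control.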
PTEN del growth – growth suppression of PTEN-null HCT116, primary screen, cell-based, CellTiter-Glo | HCT116 PTEN-null viability, 60 h; active compounds read low | viability, % at 10 µM | 1.2% of 140,000 active;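 active = viability at or below a set limit, 4 SD under the median of all tested compounds, cut at about 3.7% in these data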;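 note: PTEN knockout HCT116 line with beta catenin targeted HCT116 as companion control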
Yeast lifespan up – compounds extending yeast replicative lifespan, primary screen, S. cerevisiae, OD615. S. cerevisiae growth with nicotinamide; deaD strain in restrictive glucose medium. inhibition of the nicotinamide effect, % at 10 µM. 0.68% of 130,000 active. AID 775, 2007;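 active = inhibition above a set limit, placed 3 SD over the median of all compounds, cut at about 26% in these data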;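 note: 0% = nicotinamide-treated wells and 100% = cells grown without nicotinamide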
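System: Modified budding yeast, DeaD strain | Buffer or medium: Restrictive glucose medium | Also added: 1.5 mM nicotinamide | Doses: 10 µM single point, 0.25% DMSO | Schedule: 48 h compound exposure at 30 °C, humidified | Detection: Absorbance at 615 nm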
sdo1 growth – growth rescue of sdo1-depleted yeast, primary screen, S. cerevisiae, bone marrow failure model; S. cerevisiae sdo1-depleted JHY4D growth rescue, OD600 30 h; active compounds read high; pdr5 snq2 efflux-pump mutant strain; z-score at 10 µM; 0.21% of 140,000 active;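 active = z-score above 3 at both the 24 hr and the 30 hr optical density reads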;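 note: z-score against mean and SD of all compound wells on the same plate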
HCT116 bCat-KO – primary screen for growth suppressors in beta-catenin knockout HCT116 cells (colon tumor, human); HCT116 beta-catenin knockout viability, CellTiter-Glo, 60 h; active compounds read low; AID 818, 2007; viability, % at 10 µM; 1.5% of 140,000 active;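 active = viability at or under a set limit, the compound median less 4 SD, cut at about 6% in these data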;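 note: 0% = Hyamine 1622 control at 20 µM and 100% = untreated cell control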
An asterisk follows results filed as active; nt = not tested or not shown. Only some compounds are listed: those with a hit (about 2.8% of all), similar ones and a draw of the others.

SMILES | BB579 growth dn | PTEN del growth | Yeast lifespan up | sdo1 growth | HCT116 bCat-KO
CCCCCC1CC1C(=O)N/N=C/c1ccc(N(C)C)cc1 (stereo not drawn) | -36 | 87 | 42* | 1.4 | 102
COc1ccc(OC)c(NC(=O)Cc2coc3cc(C)cc(C)c23)c1 | -31 | 89 | -9 | -1.4 | 91
O=C(Nc1nccs1)c1cccc(N2C(=O)c3cccc4c([N+](=O)[O-])ccc(c34)C2=O)c1 | -15 | 1.5* | -12 | -3 | 1.7*
O=[N+]([O-])c1cc(Cc2ccccc2)cc(C=Nc2ccc(N3CCOCC3)cc2)c1O | 100* | 87 | -10 | -0.49 | 94
Cc1ccc2c(CC(=O)NC3CCCc4ccccc43)coc2c1 (stereo not drawn) | -51 | 98 | 4 | -0.46 | 94
Cc1nc2c(=O)n(C)c(=O)n(C)c2nc1Cl | 5 | 4 | 75* | 0.37 | 3.6*
CCOC(=O)C1=C(C)Nc2nc(=S)[nH]n2C1c1ccc(Cl)cc1 (stereo not drawn) | -50 | 78 | 62* | 0.37 | 101
O=C(Nc1ccc(N2CCN(C(=O)c3ccccc3)CC2)cc1)c1cc2ccccc2o1 | -59 | 17 | -13 | -1.7 | 5.6*
Cc1ccc(S(=O)(=O)Nc2ccc(NC(=O)Nc3cccc(C(F)(F)F)c3)cc2)cc1 | -32 | 1.6* | -2 | 0.84 | 1.2*
COc1ccc(C2Cc3ccccc3C(=O)O2)cc1 (stereo not drawn) | -44 | 99 | -1 | -0.29 | 97
O=C(Nc1nc(-c2ccccn2)cs1)c1ncc(Cl)c(Cl)c1Cl | 59* | 8 | -20 | -2.8 | 10
CC(C)NC(=S)Nc1ccc2nc3n(c(=O)c2c1)CCCCC3 | -58 | 92 | 2 | 0.57 | 90
CC1=CC(C)(C)N(C(=O)C(C)N2C(=O)c3ccccc3C2=O)c2ccc(C)cc21 (stereo not drawn) | -46 | 70 | -12 | -1.7 | 72
COc1ccc(Br)cc1/C=C/C(=O)c1ccc(NC(C)=O)cc1 | -31 | 1.3* | -7 | -1.2 | 4.9*
Cc1ccc(NS(=O)(=O)c2ccc(NC(=O)c3ccc(Br)o3)cc2)c(C)c1 | -31 | 78 | -11 | -1.1 | 69
Nc1nc2ccccc2n1/N=C/c1ccc([N+](=O)[O-])s1 | -19 | 2.6* | -2 | -0.97 | 3.5*
Cc1ccc(-c2nn(-c3ccccc3)cc2/C=N/NC(=O)c2ccc(Br)o2)cc1 | -9 | 4 | -23 | 0.38 | 4.2*
CC(C)NC(=O)c1c(O)c2ccccc2[nH]c1=O | -1 | 89 | 3 | -0.94 | 91
OCCN(CCO)CC(O)COc1ccc(C23CC4CC(CC(C4)C2)C3)cc1 (stereo not drawn) | 46* | 6 | -10 | -0.95 | 12
COc1ccc(OC)c(C(=O)/C=C/c2ccccc2C(F)(F)F)c1 | -76 | 5 | -19 | -1.8 | 4.2*
O=C1c2cccc3cccc(c23)C(=O)N1CCN1CCN(CC(O)COc2ccc3ccccc3c2)CC1 (stereo not drawn) | -43 | 1.2* | 0 | -1.7 | 1.5*
COc1cccc(C(=O)/C=C/c2ccc(SC)cc2)c1 | -31 | 12 | -24 | -2 | 6
CN(c1ccccc1)C1CCCCC1NS(=O)(=O)c1ccc(Cl)cc1 (stereo not drawn) | 11 | 35 | 36* | -1.5 | 39
COc1cc(CN(C(=S)NCC(=O)NC2CCCC2)C2CCCC2)cc(OC)c1OC | -32 | 100 | 0 | -0.26 | 89
CCOC(=O)N1CCN(Cc2ccccn2)CC1 | -24 | 101 | 13 | 0.66 | 108
SMILES | BB579 growth dn | PTEN del growth | Yeast lifespan up | sdo1 growth | HCT116 bCat-KO
O=C(CCSc1ccccc1)Nc1ccc(OCc2ccccc2)cc1 | -28 | 101 | 1 | -0.08 | 96
CO/N=C/c1ccc(Sc2ccccc2)c([N+](=O)[O-])c1 | -28 | 85 | -10 | -0.35 | 90
COc1cccc([C@@H]2Oc3ccc(OC)cc3C(=O)[C@H]2O)c1 | -53 | 9 | -3 | -0.23 | 5.3*
Cc1ccc(S(=O)(=O)Cc2c(C)noc2C)cc1 | -52 | 104 | -7 | 0.23 | 85
CCC(C)NC(=O)CCc1nc2ccccc2n1-c1ccccc1 (stereo not drawn) | -16 | 99 | 3 | 0.9 | 103
COc1cc(COCC(O)CN2CCN(CCN3C(=O)c4cccc5cccc(c45)C3=O)CC2)cc(OC)c1OC (stereo not drawn) | -2 | 32 | 2 | -0.51 | 29
CCC(=O)OCCNc1cc(Sc2nc3ccccc3s2)c2nonc2c1[N+](=O)[O-] | -30 | 3.7* | 32* | -2.8 | 4.1*
CC(C)(Oc1ccc(Cl)cc1)C(=O)NC1=NN(c2ccccc2)C(=O)C1 | 96* | 98 | -11 | 0.48 | 91
Oc1c(Cl)cc(Cl)c2c1NCCC2 | 99* | 81 | -26 | -0.5 | 69
Cc1cc(C)c[n+](-c2nc([O-])sc2C=O)c1 | -17 | 97 | -8 | 0.36 | 96
CCCn1c(O)c(/C=C2\C=NN=C2c2ccccc2)sc1=S | -45 | 37 | -15 | -1.3 | 32
Cc1ccc(NC(=O)CCCN2C(=O)/C(=C/C=C/c3ccccc3)SC2=S)cc1 | -40 | 2.4* | 2 | -0.82 | 7
CCN1C(=O)C(C(=O)Nc2ccc(OC)cc2)C2CC1(C)Oc1ccccc12 (stereo not drawn) | -43 | 89 | -1 | -1 | 96
Cc1ccc(N=Cc2cccc(O)c2O)c(C)c1 | 97* | 2.0* | -21 | 0.12 | 1.9*
CC(=O)N(NC(=O)c1ccccc1Cl)C1CC(=O)N(c2ccc(C)cc2)C1=O (stereo not drawn) | 4 | 94 | -6 | -1.3 | 91
Cc1cc2ncn(/N=C/c3ccc([N+](=O)[O-])o3)c2cc1C | 21 | 1.6* | 25 | -1.7 | 2.5*
CC(C)C(=O)N1CCN(c2ccc([N+](=O)[O-])c(NC(C)c3ccccc3)c2)CC1 (stereo not drawn) | -23 | 64 | -4 | -0.65 | 80
O=C(COc1ccc(/C=N/NC(=O)c2cc3ccccc3o2)cc1Cl)Nc1ccccc1 | -36 | 1.5* | -15 | -2.7 | 2.8*
CCOc1cc(Br)ccc1S(=O)(=O)N1CCC(C(N)=O)CC1 | -22 | 97 | -2 | 1.7 | 93
COc1cc(/C=N/NC(=O)c2c(-c3ccccc3)noc2C)ccc1O | -31 | 105 | -7 | -0.15 | 91
CC(C)C(=O)NC(c1cccs1)c1cc([N+](=O)[O-])c2cccnc2c1O (stereo not drawn) | 1 | 95 | -13 | -1.1 | 105
CC(C)(C)c1nc[nH]c(=O)c1Br | -5 | 99 | 7 | 0.02 | 97
CCOC(=O)c1c(N)sc(C(O)(C(F)(F)F)C(F)(F)F)c1-c1ccc(Cl)cc1 | 52* | 95 | -12 | -2.8 | 100
CCc1ccc(S(=O)(=O)NCc2cn3ccsc3n2)s1 | 18 | 96 | -4 | 0.79 | 95
